Results published in ChEMBL document CHEMBL3259707, “Design and synthesis of human ABCB1 (P-glycoprotein) inhibitors by peptide coupling of diverse chemical scaffolds on carboxyl and amino termini of (S)-valine-derived thiazole amino acid” (J Med Chem, 2014).

Assays:
[1] = Retention time of the compound by HPLC analysis; assay type: physicochemical
Procedure, shortened: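 Reverse-phase C18 HPLC, isocratic acetonitrile/water 60:40, 1.0 mL/min, UV 254 nm; purity from major-peak area.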

[2] = target: T1, ATP-dependent translocase ABCB1 (Homo sapiens, UniProt P08183); test: Inhibition of human wild type P-gp expressed in BacMam virus infected human HeLa cells assessed as calcein-AM accumulation at 10 uM after 10 mins by flow cytometry; assay type: cell-based
T1 sequence (P08183 whole entry): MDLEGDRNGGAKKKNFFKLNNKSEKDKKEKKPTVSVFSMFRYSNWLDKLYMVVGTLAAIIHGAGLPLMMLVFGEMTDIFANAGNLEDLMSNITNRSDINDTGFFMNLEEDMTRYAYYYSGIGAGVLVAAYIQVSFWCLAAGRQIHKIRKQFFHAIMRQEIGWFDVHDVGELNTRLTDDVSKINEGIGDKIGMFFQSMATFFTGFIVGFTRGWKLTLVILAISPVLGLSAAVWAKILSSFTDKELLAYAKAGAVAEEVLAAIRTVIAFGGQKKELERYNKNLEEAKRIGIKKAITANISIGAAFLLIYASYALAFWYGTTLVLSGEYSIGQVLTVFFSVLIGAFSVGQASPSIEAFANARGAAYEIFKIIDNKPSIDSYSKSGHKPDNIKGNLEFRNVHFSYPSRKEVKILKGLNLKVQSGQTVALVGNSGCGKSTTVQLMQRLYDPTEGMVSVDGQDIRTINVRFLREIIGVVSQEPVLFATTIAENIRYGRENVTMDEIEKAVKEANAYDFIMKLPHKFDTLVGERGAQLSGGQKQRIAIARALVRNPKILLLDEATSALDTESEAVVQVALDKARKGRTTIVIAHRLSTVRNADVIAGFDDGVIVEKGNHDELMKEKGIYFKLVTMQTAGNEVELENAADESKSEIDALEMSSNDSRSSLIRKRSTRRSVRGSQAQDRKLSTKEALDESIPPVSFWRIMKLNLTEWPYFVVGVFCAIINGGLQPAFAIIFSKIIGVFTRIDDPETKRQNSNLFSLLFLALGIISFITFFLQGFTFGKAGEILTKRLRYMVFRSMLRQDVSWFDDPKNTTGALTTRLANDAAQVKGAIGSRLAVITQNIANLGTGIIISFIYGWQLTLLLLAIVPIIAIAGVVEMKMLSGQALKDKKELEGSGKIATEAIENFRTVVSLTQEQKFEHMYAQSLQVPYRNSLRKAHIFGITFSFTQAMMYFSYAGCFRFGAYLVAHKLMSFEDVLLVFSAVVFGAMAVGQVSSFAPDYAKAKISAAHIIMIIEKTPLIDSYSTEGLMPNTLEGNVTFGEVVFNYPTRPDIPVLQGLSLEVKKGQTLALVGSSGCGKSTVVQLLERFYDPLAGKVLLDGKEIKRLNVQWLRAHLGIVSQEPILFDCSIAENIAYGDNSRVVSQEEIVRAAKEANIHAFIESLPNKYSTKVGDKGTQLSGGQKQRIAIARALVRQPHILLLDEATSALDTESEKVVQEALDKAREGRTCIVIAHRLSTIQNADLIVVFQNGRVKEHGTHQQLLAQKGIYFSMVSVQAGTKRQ
Procedure, shortened: (§1)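 HeLa cells transduced with BacMam WT-P-gp (10–15 particles/cell); 10 mM butyric acid added after 3–4 h, grown overnight at 37 °C. Trypsinized cells exposed to compound, then 0.5 μM calcein-AM for 10 min at 37 °C in the dark. […] Two independent experiments in triplicate, ± SD.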

[3] = Retardation factor of the compound using EtOAc-n-hexane at ratio of 1:1 by thin layer chromatography; assay type: physicochemical
[4] = target: T1, ATP-dependent translocase ABCB1; test: Inhibition of human P-gp
[5] = target: T1, ATP-dependent translocase ABCB1; test: Inhibition of human wild type P-gp expressed in BacMam virus infected human HeLa cells assessed as calcein-AM accumulation after 10 mins by flow cytometry; assay type: cell-based; details: for inhibition (INH): human, 10 min; procedure, shortened: as §1
[6] = Retardation factor of the compound using EtOAc-n-hexane at ratio of 3:2 by thin layer chromatography; assay type: physicochemical
[7] = Cytotoxicity against human SW620/Ad300 cells overexpressing ABCB1 assessed as cell survival at 3 uM by MTT assay; assay type: ADME, cell-based, SW-620; details: SW620/Ad300 cells that overexpress ABCB1, read-out: Activity
Procedure, shortened: (§2)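 MTT survival. Cells seeded 5000–6000/well, attached 24 h at 37 °C, 5% CO2; test agent for 72 h; MTT 4 mg/mL stock added, 4 h at 37 °C; formazan dissolved in DMSO, A570 read. Four independent experiments, each in triplicate. SW620/Ad300 is the doxorubicin-selected P-gp subline of SW620; HEK293 grown in DMEM with G418 (2 mg/mL). All cells kept drug-free >2 weeks before assay.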

[8] = target: T1, ATP-dependent translocase ABCB1; test: Displacement of […] from ABCB1 (unknown origin) expressed in High Five insect cell membrane at >5 uM preincubated for 10 mins by autoradiography; details: human
Procedure, shortened: (§3)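 Compound 0–20 μM, 10 min at 37 °C. Then [125I]-IAAP (2200 Ci/mmol; 4–6 nM) added for 5 min under minimal light. UV 365 nm for 10 min, labeling read by autoradiography. Two independent experiments; curve fitted by one-phase decay.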

[9] = Cytotoxicity against human HEK293 cells overexpressing human ABCB1 assessed as cell survival at 3 uM by MTT assay; assay type: ADME, cell-based; details: HEK293 cells that overexpress human ABCB1, read-out: Activity
Procedure, shortened: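 HEK293 cells stably transfected with human ABCB1 cDNA, kept in DMEM with G418 (2 mg/mL) and drug-free for over 2 weeks. Cells seeded at 5000–6000/well, attached 24 h at 37 °C, 5% CO2, then exposed 72 h to modulator. MTT (4 mg/mL) added for 4 h, formazan dissolved in DMSO, absorbance read at 570 nm. Four independent experiments, each in triplicate.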

[10] = target: T1, ATP-dependent translocase ABCB1; test: Displacement of […] from ABCB1 (unknown origin) expressed in High Five insect cell membrane preincubated for 10 mins by autoradiography; procedure, shortened: as §3
[11] = Cytotoxicity against human HEK293 cells assessed as cell survival at 3 uM by MTT assay; assay type: cell-based; details: read-out: Activity; procedure, shortened: as §2
[12] = Cytotoxicity against human SW620 cells assessed as cell survival at 3 uM by MTT assay; assay type: cell-based, SW-620; details: read-out: Activity; procedure, shortened: as §2
[13] = Inhibition of mouse P-gp

Retention_time [1] [min]	inhibition (INH) [2] [%]	Rf [3]	Rf [6]	SMILES	further results
3.3	58	0.4	–	COc1cc(NC(=O)c2csc([C@@H](NC(=O)c3cc(OC)c(OC)c(OC)c3)C(C)C)n2)cc(OC)c1OC	–
–	–	–	–	CCOC(=O)c1csc([C@@H](NC(=O)c2csc([C@@H](NC(=O)c3csc([C@@H](NC(=O)OC(C)(C)C)C(C)C)n3)C(C)C)n2)C(C)C)n1	IC50 [4]: 1500 nM
3.4	11	0.5	–	CCOC(=O)c1csc([C@@H](NC(=O)/C=C/c2ccc(OC)c(OC)c2)C(C)C)n1	–
–	–	–	–	COc1ccc(CNC(=O)c2csc([C@@H](NC(=O)c3csc([C@@H](NC(=O)OC(C)(C)C)C(C)C)n3)C(C)C)n2)c(OC)c1	IC50 ([5]; hela): 2000 nM
3.9	24	0.45	–	COc1ccc([C@@H](C)NC(=O)c2csc([C@@H](NC(=O)c3cc(OC)c(OC)c(OC)c3)C(C)C)n2)cc1	–
2.7	4	0.3	–	COc1cc(CNC(=O)c2csc([C@@H](NC(=O)c3cc(OC)c(OC)c(OC)c3)C(C)C)n2)cc(OC)c1OC	–
8	–	0.45	–	COc1cc(NC(=O)c2csc([C@@H](NC(=O)c3csc([C@@H](NC(=O)OC(C)(C)C)C(C)C)n3)C(C)C)n2)cc(OC)c1OC	IC50 [5]: 6500 nM; inhibition (INH) ([5]; hela): Dose-dependent effect
4.3	37	0.55	–	COc1cc(NC(=O)c2csc([C@@H](NC(=O)c3cc(OC)c(OC)c(OC)c3)C(C)C)n2)cc(OC)c1	–
–	–	–	–	COc1ccc(C(C)NC(=O)c2csc([C@@H](NC(=O)c3csc([C@@H](NC(=O)OC(C)(C)C)C(C)C)n3)C(C)C)n2)cc1 (stereo not given in full)	IC50 [5]: 2000 nM
3.5	40	–	0.5	COc1cc(C(=O)N[C@H](c2nc(C(=O)Nc3ccc4c(c3)OCO4)cs2)C(C)C)cc(OC)c1OC	–
2.2	5	–	0.2	COc1cc(C(=O)N[C@H](c2nc(C(=O)NCCc3ccccn3)cs2)C(C)C)cc(OC)c1OC	–
6.8	18	–	0.5	COc1cc(C(=O)N[C@H](c2nc(C(=O)Nc3ccc(C(=O)c4ccccc4)cc3)cs2)C(C)C)cc(OC)c1OC	–
–	–	–	–	CC(C)[C@@H]1NC(=O)c2csc(n2)[C@H](C(C)C)NC(=O)c2csc(n2)[C@H](C(C)C)NC(=O)c2csc1n2	viability at 3 µM [7]: > 85%; IC50 [4]: 1500 nM; inhibition (INH) [8]: 90%; viability at 3 µM [9]: > 85%; inhibition (INH) [10]: Dose-dependent effect; viability at 3 µM [11]: > 85%; viability at 3 µM [12]: > 85%; IC50 [13]: 2700 nM
3.7	10	0.6	–	CCOC(=O)c1csc([C@@H](NC(=O)c2cc(OC)c(OC)c(OC)c2)C(C)C)n1	–
4.7	15	0.2	–	COc1cc2c(cc1OC)C(=O)C(CC1CCN(C(=O)c3csc([C@@H](NC(=O)OC(C)(C)C)C(C)C)n3)CC1)C2 (stereo not given in full)	–
6.3	23	–	0.5	COc1cc(C(=O)N[C@H](c2nc(C(=O)NCc3ccc(-c4ccccc4)cc3)cs2)C(C)C)cc(OC)c1OC	–
–	–	–	–	CC(C)[C@H]1NC(=O)c2csc(n2)[C@@H](C(C)C)NC(=O)c2csc(n2)[C@@H](C(C)C)NC(=O)c2csc1n2	IC50 [13]: 8400 nM
3.5	–	0.4	–	CCOC(=O)c1csc([C@@H](NC(=O)c2csc([C@@H](NC(=O)c3ccc(OC)c(OC)c3)C(C)C)n2)C(C)C)n1	IC50 [5]: 16000 nM; inhibition (INH) ([5]; hela): Dose-dependent effect
9.5	54	–	0.4	COc1cc(C(=O)N[C@H](c2nc(C(=O)Nc3ccccc3C(=O)c3ccc(F)cc3)cs2)C(C)C)cc(OC)c1OC	–
7.6	–	0.55	–	COc1ccc(NC(=O)c2csc([C@@H](NC(=O)c3csc([C@@H](NC(=O)OC(C)(C)C)C(C)C)n3)C(C)C)n2)c(OC)c1	IC50 [5]: 2500 nM; inhibition (INH) ([5]; hela): Dose-dependent effect
3.6	55	0.4	–	CCOC(=O)c1csc([C@@H](NC(=O)c2csc([C@@H](NC(=O)c3cc(OC)c(OC)c(OC)c3)C(C)C)n2)C(C)C)n1	–
4.1	47	–	0.5	COc1cc(C(=O)N[C@H](c2nc(C(=O)NC3Cc4ccccc4C3)cs2)C(C)C)cc(OC)c1OC	–
3.3	2	0.4	–	CCOC(=O)c1csc([C@@H](NC(=O)c2cnc3ccccc3c2)C(C)C)n1	–
2.8	16	–	0.3	COc1cc2c(cc1OC)CN(C(=O)c1csc([C@@H](NC(=O)c3cc(OC)c(OC)c(OC)c3)C(C)C)n1)CC2	–
3.1	20	–	0.35	COc1cc(C(=O)N[C@H](c2nc(C(=O)NCc3ccc4c(c3)OCO4)cs2)C(C)C)cc(OC)c1OC	–
